# Compound activity as filed in PubChem.
# Only some compounds are listed: those with a hit (about 1% of all), similar ones and a draw of the others.
# IMP-1 inhibitor – inhibitors of Pseudomonas aeruginosa IMP-1 metallo-beta-lactamase | purified IMP-1, nitrocefin hydrolysis, epi-absorbance fluorescence | inhibition, % at 5.6 µM | 290,000 compounds, 0.45% hits | AID 1556;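 active = inhibition above the mean plus 3 SD of all compounds in the same screening run, cut at about 4.5% in these data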
#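 assay system = purified recombinant IMP-1 metallo-beta-lactamase enzyme | schedule = 15 min preincubation plus 25 min reaction at 25 °C | signal = Epi-absorbance fluorescence, 480 nm excitation, 530 nm emission | read-out basis = percent inhibition from optical density relative to buffer-blank wells | controls = IMP-1 with DMSO as 0%, enzyme-free DMSO as 100%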
# VIM-2 inhibitor – inhibitors of Pseudomonas aeruginosa VIM-2 metallo-beta-lactamase. inhibition, % at 5.6 µM. purified VIM-2, nitrocefin hydrolysis, epi-absorbance fluorescence. 290,000 compounds, 0.89% hits;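 active = inhibition above the mean of all tested compounds plus 3 SD, cutoff set per screening run, cut at about 7.5% in these data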;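 note: red hydrolysis product quenches plate fluorescence so inhibitors raise well fluorescence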
# FID counter – fluorescent intercalator displacement, NS3 helicase counter-screen; DNA fluorescent intercalator displacement, fluorescence; inhibition, % at 7.9 µM; 290,000 compounds, 0.17% hits; AID 1845; in the data active = inhibition above about 37%;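 note: higher means more ethidium bromide displaced from hairpin DNA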
# RAD54 branch – RAD54 (human) branch migration inhibition | Q92698 | RAD54 Holliday junction branch migration, FAM/BHQ fluorescence | 360,000 compounds, 0.14% hits | AID 602329 | inhibition, % at 10.4 µM;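 active = mean normalized replicate activity at least 40 and at least half of replicates scoring 40 or more; inconclusive = only one of the two criteria met; inactive = mean below 40 and under half of replicates reaching 40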;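 note: inhibitors cause a drop in the FAM fluorescence signal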
# Target sequence (Q92698 whole entry, looked up): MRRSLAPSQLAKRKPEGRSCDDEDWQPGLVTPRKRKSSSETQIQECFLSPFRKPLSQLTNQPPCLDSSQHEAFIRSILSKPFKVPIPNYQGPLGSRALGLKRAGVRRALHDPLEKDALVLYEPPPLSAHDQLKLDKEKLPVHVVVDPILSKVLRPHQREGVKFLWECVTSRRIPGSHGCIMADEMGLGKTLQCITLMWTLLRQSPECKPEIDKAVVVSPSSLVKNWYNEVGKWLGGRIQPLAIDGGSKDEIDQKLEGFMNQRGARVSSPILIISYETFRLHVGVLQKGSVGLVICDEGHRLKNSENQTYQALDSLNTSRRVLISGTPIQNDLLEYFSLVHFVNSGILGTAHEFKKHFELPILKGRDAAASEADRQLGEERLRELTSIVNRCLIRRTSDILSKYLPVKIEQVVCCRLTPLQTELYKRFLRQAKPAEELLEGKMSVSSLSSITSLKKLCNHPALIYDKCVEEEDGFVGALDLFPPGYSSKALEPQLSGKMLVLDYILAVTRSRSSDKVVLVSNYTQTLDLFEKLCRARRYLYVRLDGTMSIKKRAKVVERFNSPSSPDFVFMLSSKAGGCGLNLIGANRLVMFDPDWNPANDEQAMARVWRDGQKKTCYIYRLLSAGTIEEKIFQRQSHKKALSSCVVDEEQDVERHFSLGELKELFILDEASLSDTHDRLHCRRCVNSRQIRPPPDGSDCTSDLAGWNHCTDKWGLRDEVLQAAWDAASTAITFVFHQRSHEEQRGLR
# PvdQ acylase – blocks Pseudomonas aeruginosa PvdQ acylase activity; purified PvdQ acylase, fluorescence plate reader; inhibition, % at 10 µM; 340,000 compounds, 0.063% hits; in the data active = inhibition above about 30%, passing the limit was not always enough; inconclusive = no clear call, values can overlap the other calls
# Rad54 DNA ctr – counter-screen for Rad54 inhibitors: DNA binding compounds. shares compounds with RAD54 branch. Acridine orange-DNA displacement, fluorescence polarization, 20 min. AC50, µM (titrated, usually from 35 µM). 460 compounds, 8% hits. AID 651673;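 active = signal drop giving an AC50 within twice the top valid tested concentration of each sample, actives reach about 35 µM in these data; inactive = activity opposite to expected, plus the rest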;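 note: polarization loss reports compound binding to salmon sperm DNA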
# A number is an active result; . = inactive; ? = inconclusive; / = not tested or not shown.
SMILES,IMP-1 inhibitor,VIM-2 inhibitor,FID counter,RAD54 branch,PvdQ acylase,Rad54 DNA ctr
COc1ccc2c(c1)c1nnc(SCC(=O)NC3CC3)nc1n2C,.,.,.,.,.,/
C[C@@H]1CN([C@H](C)CO)S(=O)(=O)c2ccc(-c3cccnc3)cc2O[C@@H]1CN(C)C(=O)CC1CC1,/,/,/,.,/,/
CCC1=NN2C(=N)/C(=C\c3ccc(OCCOc4ccccc4OC)cc3)C(=O)N=C2S1,.,.,.,.,.,/
C/C(=N/NC(N)=S)c1cc2ccc(O)cc2oc1=O,.,.,.,.,.,/
Cc1ccc2nc3c(c(N)c2c1)CCN3c1ccccc1,.,.,.,53,.,.
Cc1nc2ccccc2c2oc(C(=O)NCCCN3CCCC3=O)cc12,.,.,.,.,.,/
CN1CCN(c2ccc(CNC(=O)C3Cc4c(-c5ccc(Cl)cc5)ccnc4O3)cc2)CC1 (stereo not given),/,/,/,?,/,.
Cc1cccn2c(=O)c3cc(C(=O)NCCN4CCOCC4)c(=N)n(CCCN4CCOCC4)c3nc12,.,.,79,92,.,.
CCCNc1nc2nc3ccccn3c(=O)c2cc1C(=O)NCCN1CCOCC1,.,.,40,?,.,.
Cc1cccn2c(=O)c3cc(C(=O)NCc4ccccc4)c(=N)n(CCCN4CCOCC4)c3nc12,/,/,/,61,.,.
O=C(Nc1ccc2c(c1)OCO2)c1cc(-c2ccncc2)nc2ccccc12,.,.,.,?,.,.
O=C(C[C@H]1C=C[C@H](NC(=O)Nc2ccccc2F)[C@@H](CO)O1)NCc1ccc(F)cc1,/,/,/,.,/,/
Nc1c2c(nc3cccc(Cl)c13)N(c1ccccc1)CC2,.,.,.,/,.,/
C/C(=N\NC(=O)c1ccccc1)c1ccc(-n2ccnc2)cc1,.,.,.,/,.,/
CN(C)CCNC(=O)c1cccc(-c2cnc3c(NC=O)cc(-c4ccc(F)cc4)cn23)c1,/,/,/,55,/,.
Cc1cc(C)cc(OCC(O)CN2CCC(CN3C(=O)c4cccc5cccc(c45)C3=O)CC2)c1 (stereo not given),/,/,/,66,.,.
COc1ccc(Cl)cc1-c1n[nH]c(=S)n1C1CCCCC1,.,.,.,.,.,/
N=c1n(CCN2CCCCC2)c2ccccc2n1CC(=O)c1cccc([N+](=O)[O-])c1,.,.,.,87,.,.
CSc1nc(SCC(N)=O)c2c3c(sc2n1)CN(C)CC3,.,.,.,59,.,.
C[C@@H]1CN([C@H](C)CO)S(=O)(=O)c2ccc(-c3ccc(C#N)cc3)cc2O[C@H]1CN(C)Cc1ccccn1,/,/,/,.,/,/
COC(=O)CCc1c(C)[nH]c(C(=O)OCc2ccccc2)c1C,.,.,.,.,.,/
O=C(NCC1CC1)[C@@H]1[C@@H](CO)[C@@H]2Cn3c(ccc(-c4cccnc4)c3=O)[C@H]1N2C(=O)C1CC1,/,/,/,.,/,/
C[C@@H]1CN([C@@H](C)CO)C(=O)c2cccc(NS(=O)(=O)c3cccs3)c2O[C@@H]1CN(C)Cc1ccccc1,/,/,/,.,/,/
Cc1ccc2nc3c(c(N)c2c1)CCN3C,.,.,42,61,.,.
CN1CCCN(c2cc(-c3ccc4ccccc4c3)nc3ccnn23)CC1,/,/,/,64,/,.
SMILES,IMP-1 inhibitor,VIM-2 inhibitor,FID counter,RAD54 branch,PvdQ acylase,Rad54 DNA ctr
Cc1ccc(S(=O)(=O)N(C)C[C@@H]2Oc3c(NS(=O)(=O)c4ccc(F)cc4)cccc3C(=O)N([C@@H](C)CO)C[C@@H]2C)cc1,/,/,/,.,/,/
CCOC(=O)c1cnc2c(C)cc(C)cc2c1NCCCN1CCOCC1,.,9.6,71,93,.,.
O=C1S/C(=C\C=C\c2ccco2)C(=O)N1c1ccccc1,.,.,.,/,.,/
Cc1cccc(-c2cc(N3CCCN(C)CC3)n3nccc3n2)c1,/,/,/,?,/,.
CCOC(=O)c1cnc2ccc(C)cc2c1NCCN1CCOCC1,.,.,.,?,.,.
CCNC(=O)c1cc2c(=O)n3cccc(C)c3nc2n(CCc2ccccc2)c1=N,.,.,.,50,.,.
Cn1c(=O)c2c(nc(SCC(=O)N3CCOCC3)n2C)n(C)c1=O,.,.,.,.,.,/
COc1ccccc1Nc1nc(-c2ccccc2)nc2ccccc12,.,.,.,/,.,/
Cc1ccc(NC(=O)c2ccc(=O)n(CC(=O)Nc3c(C)cc(C)cc3C)n2)cc1,.,.,.,.,.,/
CN(C)CC(=O)N1[C@@H](C#N)[C@H](c2ccc(-c3ccccc3F)cc2)[C@@H]1CO,/,/,/,.,/,/
